An excerpt weighted towards active compounds, which were near 1.3% of everything screened.
G6PDH CS: counter-screen for G6PDH assay hits: L. mesenteroides G6PDH inhibition | AID 1020 | inhibition, % at 5 µM | Purified L. mesenteroides G6PDH, diaphorase/resazurin coupled fluorescence, 45 min | 200,000 tested, 0.12% active; in the data active means inhibition above about 50%
Diaphorase act: counter-screen for diaphorase-based assays: diaphorase activators and chemical reducers; Diaphorase/resazurin coupled assay, resorufin fluorescence, 16 min; hits give high values; 1 = vehicle wells, 0 = NADH-free wells; activation factor at 20 µM; 190,000 tested, 0.005% active; AID 1229;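 active means diaphorase activity raised at least twofold by the compound at 20 µM; inactive means activation factor below 2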
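Material: purified diaphorase enzyme from Clostridium kluyveri / Medium: HEPES pH 7.4 buffer with MgCl2 and Tween 20 / Schedule: enzyme reaction of 16 min at room temperature / Measured by: resorufin fluorescence, excitation 544 nm, emission 590 nm / Evaluation: rise in resorufin formation, marking diaphorase activation or chemical reduction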
TbHK1 inh: T. brucei hexokinase 1 inhibition | recombinant TbHK1, G6PDH-coupled NADH A340 | inhibition, % at 10 µM | 220,000 tested, 0.11% active;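 active means inhibition of 50% or more in the single-dose primary screen; inactive means inhibition below 50%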
HKDC1 inhibitor: HKDC1 (human) hexokinase inhibition | Q2TB90 | recombinant HKDC1, G6PDH/diaphorase resazurin coupled fluorescence | inhibition, % at 20 µM | 340,000 tested, 0.16% active;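 active means inhibition above about 35% when tested at 20 µM, limit read from the data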;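 further: plate controls were DMSO wells with enzyme for no effect and DMSO wells lacking enzyme for full effect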
Target sequence (Q2TB90 whole entry, looked up): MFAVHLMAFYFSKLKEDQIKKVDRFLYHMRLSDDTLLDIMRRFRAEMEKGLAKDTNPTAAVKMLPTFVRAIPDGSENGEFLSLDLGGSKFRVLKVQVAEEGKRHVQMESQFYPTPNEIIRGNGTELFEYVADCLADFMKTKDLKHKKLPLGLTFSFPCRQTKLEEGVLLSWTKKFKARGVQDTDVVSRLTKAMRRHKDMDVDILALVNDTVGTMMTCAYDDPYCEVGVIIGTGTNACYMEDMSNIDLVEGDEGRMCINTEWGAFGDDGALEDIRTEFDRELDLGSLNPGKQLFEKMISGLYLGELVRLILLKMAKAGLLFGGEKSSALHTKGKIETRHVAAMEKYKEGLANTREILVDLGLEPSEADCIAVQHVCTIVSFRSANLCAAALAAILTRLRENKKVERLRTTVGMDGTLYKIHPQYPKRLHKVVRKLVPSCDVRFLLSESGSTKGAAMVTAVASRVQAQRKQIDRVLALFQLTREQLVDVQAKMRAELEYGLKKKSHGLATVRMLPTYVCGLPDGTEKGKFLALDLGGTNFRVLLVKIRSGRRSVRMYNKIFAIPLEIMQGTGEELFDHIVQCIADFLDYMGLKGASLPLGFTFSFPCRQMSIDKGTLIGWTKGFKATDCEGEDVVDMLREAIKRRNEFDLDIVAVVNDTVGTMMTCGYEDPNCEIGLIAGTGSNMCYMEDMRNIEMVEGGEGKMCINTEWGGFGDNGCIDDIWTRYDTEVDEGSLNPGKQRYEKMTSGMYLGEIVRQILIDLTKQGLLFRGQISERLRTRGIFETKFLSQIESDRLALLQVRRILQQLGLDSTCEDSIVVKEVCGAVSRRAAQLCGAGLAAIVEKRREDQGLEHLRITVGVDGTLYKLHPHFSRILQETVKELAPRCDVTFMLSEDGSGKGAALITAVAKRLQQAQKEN
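Material: recombinant HKDC1 hexokinase; Amount: HKDC1 at 5 µg/mL; Medium: Tris pH 8.0 buffer with MgCl2, Tween-20, BSA, BME; Schedule: 90 min reaction incubation at room temperature, dark; Technique: coupled resazurin fluorescence, excitation 525 nm, emission 613 nm.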
Diaph inh CS: inhibits diaphorase or chemically oxidizes, flagging diaphorase assay artifacts; 190,000 tested, 0.69% active; inhibition, % at 20 µM; diaphorase resazurin-to-resorufin fluorescence, NADH, 16 min; bacterial (C. kluyveri) enzyme, not human; AID 1217;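 active means primary screen inhibition at 20 µM above a set limit, cut at about 50% in these data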;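 further: plate controls were DMSO with full reaction for no effect and wells lacking NADH for full effect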
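Assay system: diaphorase enzyme from Clostridium kluyveri; Input: enzyme working solution with 0.14 U/mL diaphorase; Timing: 16 min at room temperature; Technique: resorufin fluorescence, excitation 544 nm, emission 590 nm; Benchmarks: positive control minus NADH, DMSO neutral control.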
PfG6PD inh: PfG6PD (Plasmodium falciparum) enzyme inhibition; PfGluPho enzyme, NADPH resazurin-diaphorase fluorescence; inhibition, % at 20 µM; 350,000 tested, 0.78% active; AID 504690;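 active means inhibition reaching at least a set limit at 20 µM in the primary screen, cut at about 59% in these data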;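 further: 0% = DMSO wells with substrate and 100% = DMSO wells lacking glucose-6-phosphate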
PfG6PD confirm: confirmation of Plasmodium falciparum G6PD inhibitors | shares compounds with PfG6PD inh | recombinant PfGluPho, NADPH-diaphorase-resazurin fluorescence | inhibition, % at 20 µM | 2,400 tested, 34% active | AID 504753;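 active means inhibition of at least 50% at 20 µM in any single replicate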;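 further: 0% = DMSO with substrate and 100% = DMSO lacking glucose-6-phosphate substrate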
Diaphorase 10uM: inhibits diaphorase or oxidizes, flagging false PfG6PD hits | shares compounds with PfG6PD inh | diaphorase-coupled resazurin reduction, fluorescence, NADPH 10 uM | inhibition, % at 20 µM | 820 tested, 39% active | AID 504862;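 active means average inhibition reaching 50% or more with the compound at 20 µM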;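 further: resorufin red fluorescence formed as diaphorase reduces resazurin using NADPH; 0% = DMSO with enzyme and 100% = DMSO without enzyme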
Diaphorase 30uM: diaphorase inhibition or oxidation at 30 uM NADPH; shares compounds with PfG6PD inh; Diaphorase/resazurin coupled assay, resorufin fluorescence; inhibition, % at 20 µM; 820 tested, 29% active; AID 504863;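 active means inhibition averaging 50% or more, tested at 20 µM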;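 further: 0% = DMSO with enzyme and 100% = DMSO wells lacking diaphorase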
* hit, by the source's call; · = not tested or not shown; ! = repeats disagree.

SMILES | G6PDH CS | Diaphorase act | TbHK1 inh | HKDC1 inhibitor | Diaph inh CS | PfG6PD inh | PfG6PD confirm | others
Cc1c(N=Nc2ccc(O)cc2)c(=O)n(-c2ccccc2)n1C | 2.8 | 1 | -26.2 | -2.9 | -3.7 | -4.5 | ·
COc1ccc(NS(=O)(=O)c2ccc(N3CCCC3)c(NC(=S)Nc3cccc(C)c3C)c2)cc1 | -0.1 | 0.8 | 26.6 | -12.5 | 21.4 | 80.3* | 52.6* | Diaphorase 10uM=-28.6;Diaphorase 30uM=-12.1
COCCN(CCOC)Cc1c(O)ccc2c1O/C(=C\c1ccc(C)o1)C2=O | · | · | · | 5.5 | · | 62.9* | 8.3
CCOc1ccc2c(c1)c(N=Nc1cccc(C(=O)O)c1)c(O)n2C | 6.4 | 0.6 | 31.9 | 6.4 | 37.2 | 3.3 | ·
C=CCNc1ncnc2sc(SC)nc12 | · | · | -18.4 | -4.5 | · | -0.7 | ·
CN1c2cccc3cccc(c23)N(C)C1(C)C | 7.5 | 0.5 | -12.5 | 14.1 | 51.9* | 70.8* | 39.3
COc1c2ccoc2c(OCC=C(C)C)c2oc(=O)ccc12 | 25.9 | 0.7 | -6.3 | 4.3 | 27.5 | 67.8* | 54.2* | Diaphorase 10uM=17.8;Diaphorase 30uM=29.3
Cc1cc(C(=O)N/N=C/c2cccc([N+](=O)[O-])c2)c(C)n1-c1ccccc1 | -7.3 | 0.8 | -4.9 | -1.8 | 18.7 | 59.7* | 28.4
Cc1ccsc1C(=O)N1CCCC(CO)(Cc2ccccc2)C1 (stereo not given) | · | · | · | 1.3 | · | -3.4 | ·
Cc1ccc(O)c(C(=O)c2cnn(C(=O)COc3ccccc3C#N)c2)c1 | · | · | 4.0 | · | · | · | ·
O=C(c1ccc(N2CCN(C(=O)c3ccccc3)CC2)cc1)c1cccc(F)c1 | · | · | · | -5.7 | · | -1.1 | ·
O=C(COC(=O)c1c2c(nc3ccccc13)/C(=C\c1ccco1)CC2)NC1CCCC1 | · | · | · | 13.6 | · | 20.9 | ·
Cc1ccc(-c2csc(NC(=O)c3ccc(Br)cc3)c2C(=O)O)cc1 | · | · | · | 16.9 | · | 117.1* | 52.6* | Diaphorase 10uM=39.7;Diaphorase 30uM=34.6
COn1c(-c2ccc(Cl)cc2)nc2ccc(Cl)cc21 | -0.7 | 0.9 | 0.4 | -0.2 | 10.3 | 65.6* | 7.7
COc1ccc(/C=C/c2nc3ccccc3n2Cc2ccc(OC)c(OC)c2)cc1 | -3.5 | 0.9 | -30.4 | 3.5 | 7.5 | 65.5* | 48.6* | Diaphorase 10uM=43.0;Diaphorase 30uM=30.0
COc1cccc(N(C(=O)CNC(=O)c2ccco2)C(C(=O)NC2CCCCC2)c2ccncc2)c1 (stereo not given) | 3.3 | 0.8 | -1.7 | -0.8 | 19.7 | 0.5 | ·
O=C(CCCCN1CCCCC1)c1ccc2c(c1)Cc1ccccc1-2 | -10.7 | 1.2 | -1.3 | -9.8 | -19.7 | 6.9 | ·
c1ccc(COn2nnc3ccccc32)c(COn2nnc3ccccc32)c1 | -8.0 | 0.8 | 1.7 | 9.4 | 19.0 | 49.9 | 14.4
NC(=N\N=Cc1ccccc1)/C(N)=N/N=Cc1ccccc1 | · | · | · | -5.7 | · | 2.6 | ·
CCC(CO)[n+]1c(C)cc(/C=C2\Sc3ccccc3N2Cc2ccccc2)cc1C (stereo not given) | -29.8 | 0.8 | 13.3 | 5.2 | 15.5 | 74.3* | 53.6* | Diaphorase 10uM=23.6;Diaphorase 30uM=31.4
CN(CC(=O)Nc1ccccc1Br)C(=O)c1ccccc1OCc1ccc(Cl)cc1 | · | · | · | -1.5 | · | 59.2* | 30.0
Cc1nn(C(=O)c2cccnc2)c(C)c1Sc1ccc(Br)cc1 | -0.5 | 0.9 | -0.4 | -2.9 | 12.0 | 67.0* | 43.8
O=C(N/C(=C/c1cccc([N+](=O)[O-])c1)C(=O)N1CCCCC1)c1cccs1 | 3.2 | 0.9 | 27.8 | -0.9 | 10.4 | 9.7 | ·
Cc1c(N=C2C=C(Br)C(=O)C(Br)=C2)c(=O)n(-c2ccccc2)n1C | 6.7 | 0.3 | 2.1 | 20.7 | 68.6* | 98.0* | 102.7* | Diaphorase 10uM=38.2;Diaphorase 30uM=11.2
c1ccc(Cc2nnc(N3CCCCC3)c3ccccc23)cc1 | -6.8 | 0.9 | -2.0 | 6.4 | 5.8 | 12.1 | ·
SMILES | G6PDH CS | Diaphorase act | TbHK1 inh | HKDC1 inhibitor | Diaph inh CS | PfG6PD inh | PfG6PD confirm | others
CC(=O)c1cnc2n(c1=O)CCS2 | 8.2 | 0.9 | -23.2 | -4.9 | 13.3 | -4.7 | ·
Cc1cc(=O)oc2cc(OCC(=O)N3CCOCC3)ccc12 | 0.8 | 0.9 | -12.5 | 1.8 | 8.1 | 67.7* | 28.0
COc1ccc(-c2nc3ccccc3n2OCC(=O)O)cc1 | 4.2 | 1 | -5.7 | 12.7 | 3.2 | 20.9 | ·
CCN(CC)c1ccc(N=C2C(=O)Nc3ccccc32)cc1 | · | · | · | -6.9 | · | 68.1* | 14.6
CN(C)S(=O)(=O)c1cccc(-n2sc3ccccc3c2=O)c1 | 7.8 | 0.8 | 85.9* | 3.8 | 23.2 | 114.8* | 111.5* | Diaphorase 10uM=-24.7;Diaphorase 30uM=-23.6
Cn1c(C(=O)Nc2ccc3c(c2)OCCO3)cc2sccc21 | -5.0 | 0.9 | -5.7 | -6.1 | 13.4 | 65.8* | 18.1
[O-][N+](=Cc1ccccc1)c1ccc(Cl)cc1 | · | · | · | 1.0 | · | 86.6* | 91.5* | Diaphorase 10uM=61.5*;Diaphorase 30uM=30.2

Screening data from PubChem BioAssay.
